Results on 36 sequences are retold here after the EternaBench riboswitch data.

For this data set, the system named is MS2 coat protein. The data set is described as follows: apparent Kd, MS2 coat protein; higher = weaker binding; RNA-MaP array; FMN 200 µM where present. Put shortly: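 Green signal was scaled to red-channel RNA signal and control-cluster median Fmax, and the apparent Kd was taken as the median of filtered per-cluster binding-curve fits. The binding series used SNAP-549-labelled MS2 coat protein from 0.7 or 1.5 nM, doubling to 3 µM, on designs transcribed by stalled E. coli RNA polymerase on Illumina sequencing-chip clusters. Each series ran without and then with constant ligand in 100 mM Tris-HCl pH 7.5, 80 mM KCl, 4 mM MgCl2, BSA, DTT, yeast tRNA and Tween-20.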

The mark [1] stands for this setting: designed as: OFF switch for flavin mononucleotide, no ligand.
The mark [2] stands for this setting: ligand present: flavin mononucleotide, designed as: OFF switch for flavin mononucleotide.
[3] abbreviates: designed as: ON switch for flavin mononucleotide, no ligand.
Setting [4] is: ligand present: flavin mononucleotide, designed as: ON switch for flavin mononucleotide.

Take “GUCAGAAGUGCAGGAUAUGCUGAGGCAUUCGCGGCAGAAGGGCACAUGAGGAUCACCCAUGUAGCCGGGUAUUGUACCUUAUCA”: the apparent Kd (in general, the concentration giving half-maximal binding under the conditions of the assay) by setting is: under setting [1], 6.36 nM; under setting [2], 9.16 nM.
On to “UUGUACUAGGGAGGAUAUGGGAAGAUACAUGAGGAUCACCCAUGUUUAAGAAUGCCGAGAGGCAACUAGAAGGCCCUAGUACCU”, for which the “apparent Kd” value is, setting by setting: under setting [3], 473 nM; under setting [4], 19.4 nM.
As for “UUAAUUUGUCAAGGAUAUGUAAUAUAGAUUAGAAAACAUGAGGAUCACCCAUGUAUAUGGUGGGAACAGAAGGUGAAUGGUUUA”, the “apparent Kd” value was determined as 189 nM under setting [1] and 160 nM under setting [2].
“CCAUGUCUAUGAGGAUAUCCGAAUUAGCGUUUGACAACGAUGAGUUCUCCAGGAGAAGGCAUGGACAUGAGGAUCACCCAUGUA”: the “apparent Kd” value by setting is: under setting [1], 29.6 nM; under setting [2], 75.5 nM.
With “CUGACGGCGACGACAUUUCCAGAACCAGAAGGUGAAGUCAACAUGAGGAUCACCCAUGUCUAUAUCAAGGAUAUGGUAGUGGGC”, the “apparent Kd” value is, setting by setting: under setting [3], 301 nM; under setting [4], 92.2 nM.
Turning to “CGCUACUACCAGAAGGACAUGAGGAUCACCCAUGUAGGAUAUGGGUUACACGUUCCUGUGUUAAGUUACUACGCUACGUAUGCG”, the “apparent Kd” value by setting is: under setting [3], 419 nM; under setting [4], 20.2 nM.
Regarding “GUACUACAUGAGGAUCACCCAUGUGAGGAUAUGCGAAUUUCAUCAAAAGAUGAAAUUUGCAGAAGGCACAGUAC”, the “apparent Kd” value was 31.2 nM under setting [1] and 29 nM under setting [2].
Take “GCGUACAUAUCAGGAUAUCAUAUUAUUGUUUAACUCAGUGUAUACAUGAGGAUCACCCAUGUUCUUGAGAAGGGAUAUGUACGC”: the “apparent Kd” value came to 8.15 nM under setting [1] and 8.79 nM under setting [2].
Take “GUGGUUCUCGUAGGAUAUGUAGGAUAUGCCUACAUGAGGAUCACCCAUGUUCGCAUGGCAGAAGGACAGAAGGACGAUCACCAG”: the “apparent Kd” value is 54.6 nM under setting [3] and 27.7 nM under setting [4].
As for “GGAUUUUCUGAGGAUAUUGCAUCACCCGAUUUAUAAGAAGGCAGAACAUGAGGAUCACCCAUGUGGGUCUCCAG”, the “apparent Kd” value is, setting by setting: under setting [1], 28.6 nM; under setting [2], 58 nM.
Take “GAGCUUGAUGAGAAGGGUUACAUGAGGAUCACCCAUGUCGACCUUGGCGUAACAGGAUAUCAUCGGGCUCUGUGCGUUGACACA”: the “apparent Kd” value reads like this: under setting [1], 27 nM; under setting [2], 121 nM.
The like results for “UGCGUGUUAGGAUAUCCGCCAAAGACCGACGGUGGAACGCAGGAGAAGGAACAUGAGGAUCACCCAUGUGGGAA” were, in that order, 88.1 nM and 34.3 nM.
With “UGUUGUAUUACAGGAUAUCUAUUAGUUUUAUAUAGAGAAGGGUAUUCACAUGAGGAUCACCCAUGUAUAUACGAGGAAGUUGUG”, the “apparent Kd” value turned out to be 43.4 nM under setting [3] and 45.5 nM under setting [4].
The like results for “GACGGACAUGAGGAUCACCCAUGUAGGUUGGCCACAGGAUAUGCAAAACGGCCUGCCGCGGCAGAAGGGUGAGCCC” were, in that order, 39.1 nM and 43.7 nM.
The like results for “UACAUUGCUUAGAAGGGAUAUAUAUAAUUUUAGUCAGGAUAUAGAUACAGUACAACAUGAGGACAUGAGGAUCACCCAUGUAUU” were, in that order, 25.9 nM and 18.4 nM.
Turning to “UCCUCACAUGAGGAUCACCCAUGUCAGGAUAUAGGAGAUGGCAGAAAUCCUGCCAUCGCUAGAAGGGACUGGCA”, the “apparent Kd” value is, setting by setting: under setting [1], 43.8 nM; under setting [2], 154 nM.
Turning to “CGGUGUAGAGGAUAUACGUGAAUUUUGUUAUAUGAUAAUUUACAUGAGGAUCACCCAUGUAGAAGGCUAUAGCG”, the “apparent Kd” value runs as follows: under setting [1], 17.9 nM; under setting [2], 18.1 nM.
The like results for “UAUAUAUAGUAAGGAUAUGUAAUUAUCUUAUAAACAGAAGGUACUGACAUGAGGAUCACCCAUGUUUUAGUGUGGGCAUGUAGA” were, in that order, 56.9 nM and 60.1 nM.
Take “UUGCCUCAGAACAUGAGGAUCACCCAUGUGCUGCGGGCAACGUAGGAUAUGACGGUAUGAUACCGUCAGAAGGAUGAUGGUACC”: the “apparent Kd” value is, setting by setting: under setting [3], 5.62 nM; under setting [4], 5.25 nM.
With “GAGCGGGAAACAUGAGGAUCACCCAUGUAAAAAAUCCUCAAGUAGGAUAUGCGAAAAAAAAAAAAGCAGAAGGGCUACCCGGUC”, the “apparent Kd” value is, setting by setting: under setting [1], 58.3 nM; under setting [2], 72.7 nM.
The like results for “AGUACUACAGGAUAUACAUGGGUGAUCCUCAUGUCCCUUCUACAUGAGGAUCACCCAUGUAGAAGGGUAGUACA” were, in that order, 15.1 nM and 11.3 nM.
For “AGCAUGCUAGGAUAUACGGGACAUUAGGGUUCGUCGUAUGGACAUGAGGAUCACCCAUGUAGAAGGAGCGUGCA”, the “apparent Kd” value runs as follows: under setting [1], 20.7 nM; under setting [2], 44.2 nM.
As for “UGUACGGACAUGAGGAUCACCCAUGUAACCAAGCAGUUGGUACAGGAUAUCGCUUAAUAACUAAGCGAGAAGGGUGGUUCUGCA”, the “apparent Kd” value under setting [3] was 32.5 nM and the “apparent Kd” value under setting [4] was 63.4 nM.
As to “GGAUGACAAAGUCAUCCAAAUCGAACAUGAGGAUCACCCAUGUAGGAUAUGCUACACAAAGUGUAGCAGAAGGACAUGUGCUUU”, the “apparent Kd” value came to 42.2 nM under setting [1] and 258 nM under setting [2].
As for “GCCAUCGCAUGAGGAUAUGCUCCCGUUUCGGGAGCAGAAGGCAUGUCAAAAGACAUGAGGAUCACCCAUGUAGUUAAGAUGGCA”, the “apparent Kd” value runs as follows: under setting [3], 122 nM; under setting [4], 7.89 nM.
As for “CUCUUUAGUCAGGAUAUCGUGAGGCUAAUUAUACGAGAAGGGACGACAUGAGGAUCACCCAUGUGGUCUUAGAG”, the “apparent Kd” value reads like this: under setting [1], 17.4 nM; under setting [2], 32.1 nM.
In the case of “UGUCGGAGCAGAGGAUAUUACAUGAGGAUCACCCAUGUAUGAACCAAUAGCUGGAAACAGCAAUGUAAGAAGGCUGCUCCGAGA”, the “apparent Kd” value amounted to 13.3 nM under setting [1] and 196 nM under setting [2].
For the sequence “UGUCCAUAGCAGAAGGCAUGUCAAAAGACAUGAGGAUCACCCAUGUAAGCAUGAGGAUAUGCUAUGGACUAAGAGCGAAAGCUC”, the “apparent Kd” value runs as follows: under setting [1], 9.14 nM; under setting [2], 5.78 nM.
In the case of “GUGCCUAACUAGAAGGCAGUGUGCAAAGCAUUCUGAGGAUAUGGGUUCCGGAAACGGACAUGAGGAUCACCCAUGUGGCACAAA”, the “apparent Kd” value runs as follows: under setting [3], 424 nM; under setting [4], 26.7 nM.
For “CCUCGACAUGAGGAUCACCCAUGUCAGGAUAUUGUGUUUUGGGUUUUUUACCUUUUGGCAAGAAGGGAUGUGUG”, the “apparent Kd” value is, setting by setting: under setting [1], 15.5 nM; under setting [2], 19.1 nM.
For the sequence “CAGCUACCCAGUAUGGGUAUUUGUACAGAAGGCCAGGUACAUGAGGAUCACCCAUGUAAAGAUAUGGAGGAUAUGUUAGUGUAU”, the “apparent Kd” value under setting [3] is 22.1 nM and the “apparent Kd” value under setting [4] came out at 6.86 nM.
Turning to “GUCAGCUCGUGAGGAUAUACAUGUGCUGGAGACAGCACUAUUGUGUUCACAUGAGGAUCACCCAUGUAGAAGGCACGAGCUGAU”, the “apparent Kd” value under setting [1] worked out at 18.3 nM and the “apparent Kd” value under setting [2] was 85.5 nM.
As to “UUCCAACGAGGAUAUCGAUGGUGGAACAUGAGGAUCACCCAUGUAUGAGAUAUUGUAGUUCGAGAAGGCGUUCAGU”, the “apparent Kd” value under setting [1] was determined as 36.9 nM and the “apparent Kd” value under setting [2] was determined as 32.2 nM.
As for “UGCUACCUAGGAUAUACAUGAGGAUCACCCAUGUGAUUCGGUGGCGCGAUCCUUGAAAGUAGAAGGAGGAGCAA”, the “apparent Kd” value turned out to be 38.4 nM under setting [1] and 27.4 nM under setting [2].
In the case of “UUGGAUGUUGAGGAUAUGCUGGUGUUUAUUAUAGCAGAAGGCGAUACAUGAGGAUCACCCAUGUUCAUGGCUUU”, the “apparent Kd” value reads like this: under setting [1], 12.8 nM; under setting [2], 15.2 nM.
On to “AGUGGCCGAGGAUAUACGGACGUGUCGCCGGGUGUCGUGGGACAUGAGGAUCACCCAUGUAGAAGGUGGUUGUU”, for which the “apparent Kd” value is, setting by setting: under setting [1], 170 nM; under setting [2], 219 nM.
